Assay results as given in ChEMBL document CHEMBL1667736, “Tirucallane triterpenoids from Cornus walteri” (J Nat Prod, 2011).

Key:
Type in all cases: functional, cell-based
[1] = tested on: A549; assay: Cytotoxicity against human A549 cells by SRB assay
How it was run: (§1)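 Sulforhodamine B (SRB) cytotoxicity assay on cultured human cancer lines: A549 (non-small cell lung adenocarcinoma), SK-OV-3 (ovarian), SK-MEL-2 (skin melanoma), XF498 (CNS). Assays were run at the Korea Research Institute of Chemical Technology. Etoposide served as positive control. Potency is expressed as IC50 in µM.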

[2] = tested on: SK-OV-3; assay: Cytotoxicity against human SKOV3 cells by SRB assay; how it was run: as §1
[3] = tested on: SK-MEL-2; assay: Cytotoxicity against human SK-MEL-2 cells by SRB assay; how it was run: as §1
[4] = tested on: XF498; assay: Cytotoxicity against human XF498 cells by SRB assay; how it was run: as §1

CO[C@@H](C=C(C)C)C[C@H](C)[C@@H]1CC[C@]2(C)C3=CCC4C(C)(C)C(=O)CC[C@]4(C)[C@H]3CC[C@@]12C (stereo not given in full) [CORNUSALTERIN G]
IC50 [1]: 29.9 µM
IC50 [2]: 26.9 µM
IC50 [3]: 18 µM
IC50 [4]: 20.5 µM

COC(C)(C)/C=C/C[C@H](C)[C@@H]1CC[C@]2(C)C3=CCC4C(C)(C)C(=O)CC[C@]4(C)[C@H]3CC[C@@]12C (stereo partly drawn) [(-)-LEUCOPHYLLONE]
IC50 [1]: 24.9 µM
IC50 [2]: 18 µM
IC50 [3]: 21.2 µM
IC50 [4]: 18.2 µM

CC(C)=C[C@H]1C[C@@H]([C@@H]2CC[C@]3(C)C4=CCC5C(C)(C)C(=O)CC[C@]5(C)[C@H]4CC[C@@]23C)CO1 (stereo not given in full) [DEOXYFLINDISSONE]
IC50 [1]: 4.02 µM
IC50 [2]: 3.64 µM
IC50 [3]: 6.07 µM
IC50 [4]: 5.1 µM

CO[C@H](C=C(C)C)C[C@H](C)[C@@H]1CC[C@]2(C)C3=CCC4C(C)(C)C(=O)CC[C@]4(C)C3=CC[C@@]12C (stereo not given in full) [CORNUSALTERIN I]
IC50 [1]: 17.6 µM
IC50 [2]: 13.5 µM
IC50 [3]: 10.4 µM
IC50 [4]: 12.3 µM

C=C(C)/C=C/C[C@H](C)[C@@H]1CC[C@]2(C)C3=CCC4C(C)(C)C(=O)CC[C@]4(C)[C@H]3CC[C@@]12C (stereo not given in full) [CORNUSALTERIN D]
IC50 [1]: 26.9 µM
IC50 [2]: 14.5 µM
IC50 [3]: 12.7 µM
IC50 [4]: 17.8 µM

COC(C)(C)/C=C/C[C@H](C)[C@@H]1CC[C@]2(C)[C@@H]3CCC4C(C)(C)C(=O)CC[C@]4(C)[C@H]3CC[C@@]12C (stereo not given in full) [CORNUSALTERIN B]
IC50 [1]: 28.8 µM
IC50 [2]: 19.2 µM
IC50 [3]: 18 µM
IC50 [4]: 28.7 µM

COC(C)(C)/C=C/C[C@H](C)[C@@H]1CC[C@]2(C)[C@@H]3CCC4C(C)(C)[C@@H](O)CC[C@]4(C)[C@H]3CC[C@@]12C (stereo not given in full) [CORNUSALTERIN C]
IC50 [1]: 23.6 µM
IC50 [2]: 16.5 µM
IC50 [3]: 11.9 µM
IC50 [4]: 17.6 µM

CC(C)=C[C@@H]1C[C@@H]([C@@H]2CC[C@]3(C)C4=CCC5C(C)(C)C(=O)CC[C@]5(C)[C@H]4CC[C@@]23C)CO1 (stereo not given in full) [CORNUSALTERIN L]
IC50 [1]: 4.29 µM
IC50 [2]: 3.82 µM
IC50 [3]: 4.73 µM
IC50 [4]: 5.81 µM

CC(C)CCC[C@H](C)[C@@H]1CC[C@]2(C)C3=CCC4C(C)(C)C=CC(=O)[C@]4(C)[C@H]3CC[C@@]12C (stereo not given in full) [CORNUSALTERIN F]
IC50 [1]: 27 µM
IC50 [2]: 27.3 µM
IC50 [3]: 21.4 µM
IC50 [4]: 24.6 µM

CC(C)CCC[C@H](C)[C@@H]1CC[C@]2(C)C3=CCC4C(C)(C)C(=O)C=C[C@]4(C)[C@H]3CC[C@@]12C (stereo not given in full) [CORNUSALTERIN E]
IC50 [1]: 18.4 µM
IC50 [2]: 14.1 µM
IC50 [3]: 12.5 µM
IC50 [4]: 13.1 µM

COC(C)(C)/C=C/C[C@H](C)[C@@H]1CC[C@]2(C)C3=CCC4C(C)(C)[C@@H](O)CC[C@]4(C)[C@H]3CC[C@@]12C (stereo not given in full) [CORNUSALTERIN A]
IC50 [1]: 22.2 µM
IC50 [2]: 12.5 µM
IC50 [3]: 12.1 µM
IC50 [4]: 17.4 µM

COc1cc([C@@H]2c3cc4c(cc3[C@@H](O[C@@H]3O[C@@H]5CO[C@@H](C)O[C@H]5[C@H](O)[C@H]3O)[C@H]3COC(=O)[C@H]23)OCO4)cc(OC)c1O [ETOPOSIDE]
IC50 [1]: 1.85 µM
IC50 [2]: 1.81 µM
IC50 [3]: 1.17 µM
IC50 [4]: 1.72 µM

CO[C@@H](C=C(C)C)C[C@H](C)[C@@H]1CC[C@]2(C)C3=CCC4C(C)(C)[C@@H](O)CC[C@]4(C)[C@H]3CC[C@@]12C (stereo not given in full) [CORNUSALTERIN J]
IC50 [1]: 25.4 µM
IC50 [2]: 17.8 µM
IC50 [3]: 12.3 µM
IC50 [4]: 18.2 µM

CC(C)CCC[C@H](C)[C@@H]1CC[C@]2(C)[C@@H]3CC=C4C(C)(C)C(=O)C[C@@H](O)[C@]4(C)[C@H]3CC[C@@]12C [CORNUSALTERIN K]
IC50 [1]: 11.7 µM
IC50 [2]: 12.8 µM
IC50 [3]: 12.4 µM
IC50 [4]: 12 µM

CO[C@H](C=C(C)C)C[C@H](C)[C@@H]1CC[C@]2(C)C3=CCC4C(C)(C)C(=O)CC[C@]4(C)[C@H]3CC[C@@]12C (stereo not given in full) [CORNUSALTERIN H]
IC50 [1]: 28.5 µM
IC50 [2]: 21.4 µM
IC50 [3]: 17.7 µM
IC50 [4]: 18.6 µM
